Results as given in ChEMBL document CHEMBL1641494, “Modulation of PPAR subtype selectivity. Part 2: Transforming PPARα/γ dual agonist into α selective PPAR agonist through bioisosteric modification” (Bioorg Med Chem Lett, 2011).
Active and inactive are the calls of the source. The rule behind the calls is not given here.

Tests used:
[1] = molecular target: T1, Peroxisome proliferator-activated receptor alpha (Homo sapiens) (UniProt Q07869); experiment: Agonist activity at human PPARalpha in human HepG2 cells co-transfected with PPRE3-TK-luc assessed as induction of transactivation activity at 10 uM by luciferase reporter gene assay relative to control; assay type: functional, cell-based
T1 sequence (whole entry): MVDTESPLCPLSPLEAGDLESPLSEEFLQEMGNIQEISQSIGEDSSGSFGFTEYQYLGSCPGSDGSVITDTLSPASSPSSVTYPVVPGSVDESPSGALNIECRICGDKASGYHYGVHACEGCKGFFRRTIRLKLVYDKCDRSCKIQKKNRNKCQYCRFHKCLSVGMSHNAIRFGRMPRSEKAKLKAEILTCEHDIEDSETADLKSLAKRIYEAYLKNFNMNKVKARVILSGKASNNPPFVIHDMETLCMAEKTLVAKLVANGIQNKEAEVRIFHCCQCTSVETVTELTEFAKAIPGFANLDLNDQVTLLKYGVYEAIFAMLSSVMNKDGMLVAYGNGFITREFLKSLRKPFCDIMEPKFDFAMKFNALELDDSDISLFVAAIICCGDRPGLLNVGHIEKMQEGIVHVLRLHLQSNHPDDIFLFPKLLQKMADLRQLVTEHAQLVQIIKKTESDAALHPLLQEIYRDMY
In short: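 HepG2 cells were transfected with pSG5 vector carrying human PPARα cDNA and co-transfected with PPRE3-TK-luc. Firefly luciferase was read and normalised to β-galactosidase activity measured in an ELISA reader. Compound was tested at 10 µM. Results are expressed as fold induction versus vehicle (1% DMSO).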

Rattus norvegicus [2] = experiment: Antihyperlipidemic activity in Sprague-Dawley rat assessed as reduction of serum triglycerides level at 30 mg/kg, po qd for 14 days relative to control; assay type: functional; design: scale not given: the % may be the effect or the level left
In short: (§1)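 Male Sprague–Dawley rats were fed a high-cholesterol diet for 15 days, then given vehicle or compound by oral gavage once daily for 14 days. Serum TG, total cholesterol, LDL-C and HDL-C were measured. Results are expressed as % change versus vehicle (n = 9).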

Rattus norvegicus [3] = experiment: Antihyperlipidemic activity in Sprague-Dawley rat assessed as reduction of serum total cholesterol level at 30 mg/kg, po qd for 14 days relative to control; assay type: functional; design: scale not given: the % may be the effect or the level left; in short: as §1
Mus musculus [4] = experiment: Antihyperglycemic activity in db/db mouse assessed as reduction of serum glucose level at 30 mg/kg, po qd for 7 days relative to control; assay type: functional; design: scale not given: the % may be the effect or the level left
In short: (§2)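 Male db/db mice aged 6–8 weeks were dosed orally once daily for 7 days. Serum triglycerides and glucose were then measured. Results are expressed as % change versus vehicle-treated controls (n = 6).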

Rattus norvegicus [5] = experiment: Antihyperlipidemic activity in Sprague-Dawley rat assessed as reduction of serum LDL-cholesterol level at 30 mg/kg, po qd for 14 days relative to control; assay type: functional; design: scale not given: the % may be the effect or the level left; in short: as §1
Rattus norvegicus [6] = experiment: Antihyperlipidemic activity in Sprague-Dawley rat assessed as increase of serum HDL-cholesterol level at 30 mg/kg, po qd for 14 days relative to control; assay type: functional; in short: as §1
[7] = Half life in Wistar rat at 30 mg/kg, po; assay type: ADME, organism-based; design: dose 30 mg/kg, route oral; details: in vivo
In short: (§3)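 Single oral dose of 30 mpk to fasted male Wistar rats (n = 6). Plasma concentrations were measured by LC–MS, and Tmax, Cmax, T1/2 and AUC(0–∞) were derived. Values are given as mean ± SD.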

Mus musculus [8] = experiment: Antihyperlipidemic activity in db/db mouse assessed as reduction of serum triglycerides level at 30 mg/kg, po qd for 7 days relative to control; assay type: functional; design: scale not given: the % may be the effect or the level left; in short: as §2
[9] = Tmax in Wistar rat at 30 mg/kg, po; assay type: ADME, organism-based; design: dose 30 mg/kg, route oral; details: in vivo; in short: as §3
Rattus norvegicus [10] = experiment: Antihyperlipidemic activity in Sprague-Dawley rat assessed as increase of serum HDL-cholesterol level at 3 mg/kg, po qd for 14 days relative to control; assay type: functional; in short: as §1
Mus musculus [11] = experiment: Antihyperlipidemic activity in db/db mouse assessed as reduction of serum triglycerides level at 3 mg/kg, po qd for 7 days relative to control; assay type: functional; design: scale not given: the % may be the effect or the level left; in short: as §2
[12] = AUC (0 to infinity) in Wistar rat at 30 mg/kg, po; assay type: ADME, organism-based; design: time infinity, dose 30 mg/kg, route oral; details: plasma; in short: as §3
[13] = Cmax in Wistar rat at 30 mg/kg, po; assay type: ADME, organism-based; design: dose 30 mg/kg, route oral; details: in vivo; in short: as §3
Rattus norvegicus [14] = experiment: Antihyperlipidemic activity in Sprague-Dawley rat assessed as reduction of serum triglycerides level at 3 mg/kg, po qd for 14 days relative to control; assay type: functional; design: scale not given: the % may be the effect or the level left; in short: as §1
Mus musculus [15] = experiment: Antihyperglycemic activity in db/db mouse assessed as reduction of serum glucose level at 3 mg/kg, po qd for 7 days relative to control; assay type: functional; design: scale not given: the % may be the effect or the level left; in short: as §2
Rattus norvegicus [16] = experiment: Antihyperlipidemic activity in Sprague-Dawley rat assessed as reduction of serum LDL-cholesterol level at 3 mg/kg, po qd for 14 days relative to control; assay type: functional; design: scale not given: the % may be the effect or the level left; in short: as §1
Rattus norvegicus [17] = experiment: Antihyperlipidemic activity in Sprague-Dawley rat assessed as reduction of serum total cholesterol level at 3 mg/kg, po qd for 14 days relative to control; assay type: functional; design: scale not given: the % may be the effect or the level left; in short: as §1

C/C(=N\OCCOc1ccc(C[C@H]2CO[C@@](C)(C(=O)O)OC2)cc1)c1cccnc1
fold change (FC) [1]: 2.36

COc1ccc(/C(C)=N/OCCOc2ccc(C[C@H]3CO[C@@](C)(C(=O)O)OC3)cc2)cc1OC
fold change (FC) [1]: 3.61

Cc1ccc(-c2nc(COc3ccc(C[C@H]4CO[C@@](C)(C(=O)O)OC4)cc3)c(C)o2)cc1
fold change (FC) [1]: 14.7

C/C(=N\OCCOc1ccc(C[C@H]2CO[C@@](C)(C(=O)O)OC2)cc1)c1ccccc1
fold change (FC) [1]: 10.8

Cc1ccc(-c2nc(CCCC[C@H]3CO[C@@](C)(C(=O)O)OC3)c(C)o2)cc1
Activity (Rattus norvegicus [2]): -51%
Activity (Rattus norvegicus [3]): -49%
fold change (FC) [1]: 12.7
Activity (Mus musculus [4]): -43%
Activity (Rattus norvegicus [5]): -58%
Activity (Rattus norvegicus [6]): 62%
half-life [7]: 1.99 h
Activity (Mus musculus [8]): -54%
Tmax [9]: 0.65 h

C/C(=N\OCCOc1ccc(C[C@H]2CO[C@@](C)(C(=O)O)OC2)cc1)c1ccc2ccccc2c1
fold change (FC) [1]: 1.76

C/C(=N\OCCOc1ccc(C[C@H]2CO[C@@](C)(C(=O)O)OC2)cc1)c1ccc(S(C)(=O)=O)cc1
fold change (FC) [1]: 1.37

CN(CCOc1ccc(CC2SC(=O)NC2=O)cc1)c1ccccn1 (configuration not stated)
fold change (FC) [1]: inactive

C/C(=N\OCCOc1ccc(C[C@H]2CO[C@@](C)(C(=O)O)OC2)cc1)c1ccc(F)cc1
fold change (FC) [1]: 10.5

COc1ccc(/C(C)=N/OCCOc2ccc(C[C@H]3CO[C@@](C)(C(=O)O)OC3)cc2)cc1
Activity (Rattus norvegicus [10]): 68%
Activity (Mus musculus [11]): -53%
fold change (FC) [1]: 15
AUC(0-inf) [12]: 1420 ng·h/mL
half-life [7]: 14 h
Cmax [13]: 120 ng/mL
Activity (Rattus norvegicus [14]): -54%
Activity (Mus musculus [15]): -45%
Activity (Rattus norvegicus [16]): -68%
Activity (Rattus norvegicus [17]): -56%
Tmax [9]: 0.61 h

C/C(=N\OCCOc1ccc(C[C@H]2CO[C@@](C)(C(=O)O)OC2)cc1)c1ccc(OC(F)(F)F)cc1
fold change (FC) [1]: 3.48

C/C(=N\OCCOc1ccc(C[C@H]2CO[C@@](C)(C(=O)O)OC2)cc1)c1ccc(C(F)(F)F)cc1
fold change (FC) [1]: 5.79

C/C(=N\OCCOc1ccc(C[C@H]2CO[C@@](C)(C(=O)O)OC2)cc1)c1ccc2c(c1)CCCC2
fold change (FC) [1]: 1.63

C/C(=N\OCCOc1ccc(C[C@H]2CO[C@@](C)(C(=O)O)OC2)cc1)c1ccc(C)cc1
fold change (FC) [1]: 10.8
